Test results taken from ChEMBL document CHEMBL1138753, “Synthesis and biological activity of analogues of the antimicrotubule agent N,beta,beta-trimethyl-L-phenylalanyl-N(1)-[(1S,2E)-3-carboxy-1-isopropylbut-2-enyl]- N(1),3-dimethyl-L-valinamide (HTI-286)” (J Med Chem, 2004).

Legend:
Tubulin beta-1 chain = Tubulin beta-1 chain (Homo sapiens, UniProt Q9H4B7); assay: Percent inhibition of tubulin polymerization at 0.3 uM concentration; format: functional
KB [1] = assay: Concentration required to inhibit tumor cell growth in KB-V1 cells; format: functional, cell-based; conditions: Homo sapiens
In short: (§1)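 Cytotoxicity was measured in paclitaxel-sensitive KB-3-1 cells and in KB-8-5 and KB-V1 cells, which express moderate and high P-glycoprotein respectively. Result is the average IC50 (nM) ± SEM; SEM is omitted where it is below 10% of the average.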

KB [2] = assay: Concentration required to inhibit tumor cell growth in KB-8-5 cells; format: functional, cell-based, Homo sapiens; conditions: Homo sapiens, KB; in short: as §1
[3] = Concentration required to inhibit tumor cell growth in KB-3-1 cells; format: functional, cell-based, Homo sapiens; conditions: Homo sapiens, KB 3-1; in short: as §1

Tubulin beta-1 chain, sequence (Q9H4B7 whole entry): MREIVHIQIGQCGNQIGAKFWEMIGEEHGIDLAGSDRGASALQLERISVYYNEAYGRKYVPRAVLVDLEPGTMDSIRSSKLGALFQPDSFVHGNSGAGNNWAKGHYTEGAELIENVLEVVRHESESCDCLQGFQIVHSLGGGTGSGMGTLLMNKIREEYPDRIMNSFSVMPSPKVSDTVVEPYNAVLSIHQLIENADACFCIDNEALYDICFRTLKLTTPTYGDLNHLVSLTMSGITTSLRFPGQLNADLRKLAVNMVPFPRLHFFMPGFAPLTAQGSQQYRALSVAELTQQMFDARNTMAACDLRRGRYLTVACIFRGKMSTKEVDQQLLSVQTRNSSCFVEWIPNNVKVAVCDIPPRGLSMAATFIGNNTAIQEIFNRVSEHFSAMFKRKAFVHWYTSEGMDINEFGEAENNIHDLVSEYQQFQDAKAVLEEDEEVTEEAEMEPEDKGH

Structure (SMILES)	inhibition (Tubulin beta-1 chain) [%]	IC50 (KB [1]) [nM]	IC50 (KB [2]) [nM]	IC50 [3] [nM]
CS[C@H](C(=O)N[C@H](C(=O)N(C)[C@H](/C=C(\C)C(=O)O)C(C)C)C(C)(C)C)C(C)(C)c1ccccc1	79	> 6000	1150	691
CN[C@H](C(=O)N[C@H](C(=O)N(C)[C@H](/C=C(\C)C(=O)NO)C(C)C)C(C)(C)C)C(C)(C)c1ccccc1	75	> 3000	227	39
CN[C@H](C(=O)N(C)[C@H](C(=O)N(C)[C@H](/C=C(\C)C(=O)O)C(C)C)C(C)(C)C)C(C)(C)c1ccccc1	4	> 3000	> 3000	> 3000
CCN[C@H](C(=O)N[C@H](C(=O)N(C)[C@H](/C=C(\C)C(=O)O)C(C)C)C(C)(C)C)C(C)(C)c1ccccc1	96	114	2.4	1.6
CCC(CC)(c1ccccc1)[C@H](NC)C(=O)N[C@H](C(=O)N(C)[C@H](/C=C(\C)C(=O)O)C(C)C)C(C)(C)C	86	479	18	8.5
CN[C@H](C(=O)N[C@H](C(=O)N(C)[C@H](/C=C(\C)C(=O)O)C(C)C)C(C)(C)C)[C@H](C)c1ccccc1	77	> 3000	584	438
CN[C@H](C(=O)N[C@H](C(=O)N(C)[C@H](/C=C(\C)C(=O)O)C(C)C)C(C)(C)C)C1(c2ccccc2)CCCC1	77	2660	63	59
CN[C@H](C(=O)N[C@H](C(=O)N(C)[C@H](C[C@H](C)C(=O)O)C(C)C)C(C)(C)C)C(C)(C)c1ccccc1	74	> 3000	69	48
C/C(=C\[C@H](C(C)C)N(C)C(=O)[C@@H](NC(=O)[C@H](C(C)(C)c1ccccc1)S(C)(=O)=O)C(C)(C)C)C(=O)O	80	> 3000	2110	1750
CN[C@H](C(=O)N[C@H](C(=O)N(C)[C@H](/C=C(\C)C(N)=O)C(C)C)C(C)(C)C)C(C)(C)c1ccccc1	72	> 3000	162	65
CN[C@H](C(=O)N[C@H](C(=O)N(C)[C@H](/C=C(\C)C(=O)O)Cc1ccccc1)C(C)(C)C)C(C)(C)c1ccccc1	44	> 3000	1320	479
C/C(=C\[C@H](C(C)C)N(C)C(=O)[C@@H](NC(=O)[C@@H](N)C(C)(C)c1ccccc1)C(C)(C)C)C(=O)O (stereo in doubt; 63)	49			
CS[C@@H](C(=O)N[C@H](C(=O)N(C)[C@H](/C=C(\C)C(=O)O)C(C)C)C(C)(C)C)C(C)(C)c1ccccc1	79	> 6000	1150	691
C/C(=C\[C@H](C(C)C)N(C)C(=O)[C@@H](NC(=O)[C@@H](Cc1ccccc1)C(C)(C)c1ccccc1)C(C)(C)C)C(=O)O	46	> 6000	2240	1690
C/C(=C\[C@H](C(C)C)N(C)C(=O)[C@@H](NC(=O)[C@@H](C(C)(C)c1ccccc1)S(C)(=O)=O)C(C)(C)C)C(=O)O	80	> 3000	2110	1750
C/C(=C\[C@H](C(C)C)N(C)C(=O)[C@@H](NC(=O)CC(C)(C)c1ccccc1)C(C)(C)C)C(=O)O	21	> 3000	> 3000	> 3000
CN[C@H](C(=O)N[C@H](C(=O)N(C)[C@H](/C=C(\C)C(=O)O)C(C)C)C(C)(C)C)[C@@H](C)c1ccccc1	84	> 3000	414	207
CCN(C(=O)[C@@H](NC(=O)[C@@H](NC)C(C)(C)c1ccccc1)C(C)(C)C)[C@H](/C=C(\C)C(=O)O)C(C)C	11	> 3000	197	109
C/C(=C\[C@H](C(C)C)N(C)C(=O)[C@@H](NC(=O)[C@@H](O)C(C)(C)c1ccccc1)C(C)(C)C)C(=O)O	21	> 3000	> 3000	> 3000
C/C(=C\[C@H](C(C)C)N(C)C(=O)[C@@H](NC(=O)[C@@H](NCC(=O)O)C(C)(C)c1ccccc1)C(C)(C)C)C(=O)O	35	> 3000	> 3000	> 3000
C=CC[C@@H](C(=O)N[C@H](C(=O)N(C)[C@H](/C=C(\C)C(=O)O)C(C)C)C(C)(C)C)C(C)(C)c1ccccc1	63	> 6000	1200	1150
C/C(=C\[C@H](C(C)C)N(C)C(=O)[C@@H](NC(=O)[C@@H](NCCO)C(C)(C)c1ccccc1)C(C)(C)C)C(=O)O	90	> 3000	616	183
